What follows are compounds tested on Mus musculus (assay: Antidepressant activity in Swiss albino mouse assessed as reduction of immobility duration at 30 mg/kg, ip administered 3 times for 24 hrs measured after 1 hr last post dose by tail suspension test). Details: route intraperitoneal.
Format: functional
Set-up: scale not given: the % may be the effect or the level left
Summary of the method: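 Adult male Swiss albino mice (22 ± 2 g), housed with controlled humidity, temperature and day-night cycle. Compound in DMSO given ip at 30 mg/kg at t = 0, 18 and 24 h; vehicle controls got DMSO ip at 5 mL/kg. Tail suspension run 1 h after the final dose, immobility scored over 6 min. %DID = [(A − B)/A] × 100 against control; n = 6, mean ± SEM, one-way ANOVA with Dunnett's test.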

Point of comparison: `Cc1ccccc1NC(=O)CSc1nnc2c(n1)[nH]c1ccccc12`, Activity 20.87%. Against it:
- O=C(CSc1nnc2c(n1)[nH]c1ccccc12)Nc1ccc(Cl)cc1 — higher, 68.33%
- O=C(CSc1nnc2c(n1)[nH]c1ccccc12)Nc1ccc(Br)cc1 — higher, 67.59%
- Cc1ccc(NC(=O)CSc2n[nH]c3c4ccccc4nc-3n2)cc1 — higher, 30.57%
- O=C(CSc1nnc2c(n1)[nH]c1ccccc12)Nc1cccc([N+](=O)[O-])c1 — higher, 58.75%
- O=C(CSc1nnc2c(n1)[nH]c1ccccc12)Nc1ccccc1 — higher, 70.62%
- O=C(CSc1nnc2c(n1)[nH]c1ccccc12)Nc1cccc(Cl)c1 — higher, 57.15%
- COc1cccc(NC(=O)CSc2nnc3c(n2)[nH]c2ccccc23)c1 — higher, 31.08%
- CN(C)CCCN1c2ccccc2CCc2ccccc21 [IMIPRAMINE] — higher, 60.58%
- COc1ccccc1NC(=O)CSc1nnc2c(n1)[nH]c1ccccc12 — higher, 24.3%
- Cc1cccc(NC(=O)CSc2nnc3c(n2)[nH]c2ccccc23)c1 — higher, 26.29%
- O=C(CSc1nnc2c(n1)[nH]c1ccccc12)Nc1cccc(Br)c1 — higher, 66.57%
- COc1ccc(NC(=O)CSc2nnc3c(n2)[nH]c2ccccc23)cc1 — lower, 20.82%
- O=C(CSc1nnc2c(n1)[nH]c1ccccc12)Nc1ccccc1Br — higher, 42.84%
- O=C(CSc1nnc2c(n1)[nH]c1ccccc12)Nc1ccc([N+](=O)[O-])cc1 — higher, 62.35%
- O=C(CSc1nnc2c(n1)[nH]c1ccccc12)Nc1ccccc1[N+](=O)[O-] — higher, 42.66%
- CNCCC(Oc1ccc(C(F)(F)F)cc1)c1ccccc1 (stereo unspecified) [FLUOXETINE] — higher, 69.48%
- O=C(CSc1nnc2c(n1)[nH]c1ccccc12)Nc1ccccc1Cl — higher, 51.89%
- O=C(CSc1nnc2c(n1)[nH]c1ccccc12)NCc1ccccc1 — higher, 56.75%
- O=C(CSc1n[nH]c2c3ccccc3nc-2n1)NC1CCCCC1 — higher, 47.51%
- O=C(NCCN1CCOCC1)c1ccc(Cl)cc1 [MOCLOBEMIDE] — higher, 68.16%
